According to ChEMBL document CHEMBL1121519, “Basic antiinflammatory compounds. N,N',N''-Trisubstituted guanidines” (J Med Chem, 1980):

Key:
[1] = organism: Rattus norvegicus; assay: Tested for inhibition in the rat paw not injected with […].; assay type: functional; set-up: concentration or dose not given beside the values
In short: (§1)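 Adjuvant-induced arthritis, female Lewis rats, six per group: M. butyricum in mineral oil (3 mg/mL, 0.1 mL) injected into right hind paw plantar tissue. Daily oral dosing from adjuvant day to day 28, 10 or 5 (mg/kg)/day according to mouse oral LD50 (≥1000 or <1000 mg/kg). Injected and noninjected paw swelling read by mercury-displacement plethysmometry on day 28.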

[2] = test system: Rattus norvegicus; assay: Total score is the sum of scores obtained in the adjuvant arthritis, acute toxicity, carrageenan edema, and prostaglandin synthetase assay; assay type: functional
[3] = molecular target: T1, Cyclooxygenase (Bos taurus) (UniProt O62664+O62698); assay: Inhibition of prostaglandin synthetase in bovine seminal vesicle microsomes using Beckman liquid scintillation counter at 10 e-5 M; conditions: Microsome
[4] = Lethal dose in mice determined by Litchfield and Wilcoxon methods after peroral administration.; assay type: toxicity, organism-based; conditions: mouse, in vivo, po
In short: (§2)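 Median lethal dose found after oral dosing of mice, four mice per dose level, and calculated by the Litchfield–Wilcoxon method.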

[5] = organism: Rattus norvegicus; assay: Average percent inhibition (arthritis score=2) of the swelling of both injected and non injected paw was measured;values ranges from: […]-[…]; assay type: functional
[6] = organism: Rattus norvegicus; assay: Tested for inhibition in the rat paw injected with carrageenan.; assay type: functional; set-up: concentration or dose not given beside the values
[7] = test system: Rattus norvegicus; assay: Percent inhibition of carrageenan paw edema in rat, administered orally at a dose of one tenth of oral lethal dose in mice; assay type: functional
In short: (§3)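 1 h later, 0.1 mL of 1% carrageenan was injected into the right hind-paw plantar tissue. Paw swelling was measured by mercury-displacement plethysmometry 3 h after carrageenan, compared with controls.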

[8] = Toxic score (3) was measured as lethal dose in orally administered mice; assay type: toxicity, organism-based; conditions: mouse, in vivo, po
In short: (§4)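 Score derived from mouse oral LD50 (Litchfield–Wilcoxon, four mice per dose), in mg/kg: >1000 = 3; 500-1000 = 2; <500 = 1.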

[9] = organism: Rattus norvegicus; assay: Average percent inhibition of the swelling of both injected and non injected paw was measured; […]; assay type: functional
[10] = test system: Rattus norvegicus; assay: Tested for percent enhancement of carrageenan paw edema in rat, administered orally at a dose of one tenth of oral lethal dose in mice; assay type: functional; in short: as §3
[11] = organism: Rattus norvegicus; assay: Average percent inhibition (arthritis score=1) of the swelling of both injected and non injected paw was measured; […]; assay type: functional
[12] = organism: Rattus norvegicus; assay: Average percent inhibition (arthritis score)of the swelling of both injected and non injected paw was measured; assay type: functional
In short: (§5)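 Adjuvant arthritis in inbred female Lewis rats, groups of six, acclimatized 2 weeks. Arthritis induced by injecting 0.1 mL M. butyricum in mineral oil (3 mg/mL) into right hind paw plantar tissue. Oral dosing daily from adjuvant day to day 28: 10 (mg/kg)/day if mouse oral LD50 ≥1000 mg/kg, else 5 (mg/kg)/day. Swelling of injected and noninjected paws measured day 28 by mercury-displacement plethysmometry; mean percent inhibition scored 0–3.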

[13] = Toxic score (1) was measured as lethal dose in orally administered mice; assay type: toxicity, organism-based; conditions: in vivo, po; in short: as §4
[14] = test system: Rattus norvegicus; assay: Tested for inhibition at the dose of 5(mg/kg)/day in the rat paw not injected with carrageenan.; assay type: functional; conditions: in the assay text read “adjuvant” for “carrageenan”; in short: as §1
[15] = organism: Rattus norvegicus; assay: Average percent inhibition (arthritis score=3) of the swelling of both injected and non injected paw was measured; assay type: functional; in short: as §5
[16] = test system: Rattus norvegicus; assay: Effective dose against analgesic activity (peroral administration); assay type: functional; conditions: po
[17] = test system: Rattus norvegicus; assay: Tested for percent inhibition of carrageenan paw edema in rat, administered orally at a dose of one tenth of oral lethal dose in mice; assay type: functional
In short: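 Sprague-Dawley rats fasted 18 h; compound suspended in 0.5% carboxymethylcellulose, given orally 1 h before 0.1 mL of 1% carrageenan suspension injected into the plantar tissue of the right hind paw. Paw swelling measured by mercury-displacement plethysmometry 3 h after carrageenan, treated versus controls. Mouse oral LD50 was from the Litchfield-Wilcoxon method with four mice per dose.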

[18] = test system: Rattus norvegicus; assay: Minimum effective dose against adjuvant arthritis on therapeutic dosing (peroral administration); assay type: functional; conditions: po, read-out: MED
In short: (§6)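 Female Lewis rats given adjuvant arthritis by plantar M. butyricum in mineral oil. Oral daily dosing either from adjuvant day to day 28 (continuous), day 16 to day 28 (therapeutic), or day 5 pre- to day 5 postadjuvant (prophylactic). MED: lowest dose producing significant (p < 0.05) inhibition of noninjected paw swelling on day 28, by plethysmometry.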

[19] = test system: Rattus norvegicus; assay: Effective dose against carrageenan edema(peroral administration); assay type: functional; conditions: po
In short: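 Sprague-Dawley rats fasted 18 h, dosed orally in 0.5% carboxymethylcellulose suspension 1 h before 0.1 mL of 1% carrageenan into right hind paw plantar tissue. Paw swelling in treated versus control rats measured 3 h post-carrageenan by mercury-displacement plethysmometry; ED50 given in mg/kg po.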

[20] = test system: Rattus norvegicus; assay: Effective dose against nystatin edema(peroral administration); assay type: functional; conditions: po
[21] = test system: Rattus norvegicus; assay: Minimum effective dose against adjuvant arthritis on prophylactic dosing (peroral administration); assay type: functional; conditions: po, read-out: MED; in short: as §6
[22] = test system: Rattus norvegicus; assay: Minimum effective dose against adjuvant arthritis on administration); assay type: functional; conditions: read-out: MED; in short: as §6
[23] = test system: Rattus norvegicus; assay: Effective dose against gastroulcerogenic activity (peroral administration); assay type: functional; conditions: po
In short: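 Groups of six Sprague-Dawley rats given oral doses once daily for 3 days; inner stomach surface examined for lesions 24 h after last dose. ED50 is the dose giving macroscopically visible lesions in 50% of rats.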

[24] = organism: Rattus norvegicus; assay: Minimum effective dose is the lowest dose preventing any futher increase in body temperature; assay type: functional; conditions: read-out: MED
In short: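 Antipyretic test, oral dosing; MED defined as the lowest dose preventing any further increase of body temperature.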

[25] = Tested for percent inhibition of carrageenan paw edema in rat, administered orally at a dose of one tenth of lethal dose; assay type: organism-based; conditions: in vivo, po; in short: as §3
[26] = organism: Rattus norvegicus; assay: Average percent inhibition (arthritis score) of the swelling of both injected and non injected paw was measured; […]; assay type: functional
[27] = organism: Rattus norvegicus; assay: Average percent inhibition (arthritis score=1) of the swelling of both injected and non injected paw was measured;values ranges from: […]-[…]; assay type: functional
[28] = organism: Rattus norvegicus; assay: Tested for enhancement in the rat paw not injected with carrageenan.; assay type: functional
[29] = molecular target: T1, Cyclooxygenase (Bos taurus); assay: Tested for Prostaglandin Synthetase inhibition in Bovine seminal vesicle microsomes using Beckman liquid scintillation counter at 10 e-5 M; conditions: Microsome
[30] = organism: Rattus norvegicus; assay: Average percent inhibition (arthritis score)of the swelling of both injected and non injected paw was measured; […]; assay type: functional
[31] = organism: Rattus norvegicus; assay: Average percent inhibition (arthritis score=0) of the swelling of both injected and non injected paw was measured; assay type: functional; in short: as §5
[32] = Toxic score was measured as lethal dose in orally administered mice;Values ranges from: 500-1000; assay type: toxicity, organism-based; conditions: mouse, in vivo, po; in short: as §4
[33] = Lethal dose in mice(peroral administration); assay type: toxicity, organism-based; conditions: mouse, in vivo, po; in short: as §2
[34] = Inhibitory concentration against PG synthetase; assay type: functional
[35] = Lethal dose in rats(peroral administration); assay type: toxicity, organism-based; conditions: rat, in vivo, po

Compound	Inhibition [1]	Total score [2]	inhibition [3]	LD50 [4]	Inhibition [6]	Inhibition [7]	LD50 [8]	also measured
Cc1cc(N/C(=N\C2CC2)Nc2nccs2)c2ccccc2n1	30%	7	15.8%	600 mg/kg	53%	65%	–	Inhibition [5]: 49%
Cc1cc(N/C(=N/c2ccccc2)Nc2nccs2)c2ccccc2n1	47%	10	83.8%	> 1000 mg/kg	46%	59%	> 1000 mg/kg	Inhibition [9]: 49%
Cc1cc(N/C(=N/C(C)(C)C)Nc2cccs2)c2ccccc2n1	26%	8	37.2%	> 1000 mg/kg	16%	73%	> 1000 mg/kg	Inhibition [9]: 29%
CCOC(=O)c1csc(/N=C(\Nc2cc(C)nc3ccccc23)NC2CCCCC2)n1	24%	7	89.8%	> 1000 mg/kg	4%	–	> 1000 mg/kg	Enhancement [10]: 1%; Inhibition [11]: 29%
CCC(C)(C)/N=C(/Nc1nccs1)Nc1cc(C)nc2ccccc12	55%	9	100%	400 mg/kg	59%	53%	–	Inhibition [12]: >=50%; LD50 [13]: < 500 mg/kg
Cc1cc(N/C(=N\C(C)(C)C)Nc2nccs2)c2ccccc2n1	–	8	100%	200 mg/kg	–	34%	–	LD50 [13]: < 500 mg/kg; Inhibition [14]: 60%; Inhibition [15]: >=50%
COc1ccc2c(c1)c(CC(=O)O)c(C)n2C(=O)c1ccc(Cl)cc1 [INDOMETHACIN]	–	–	–	24.3 mg/kg	–	–	–	ED50 [16]: 6.5 mg/kg; LD50 [17]: 12 mg/kg; minimal effective dose [18]: < 1 mg/kg; ED50 [19]: 3.5 mg/kg; ED50 [20]: > 6 mg/kg; minimal effective dose [21]: 2 mg/kg; minimal effective dose [22]: 1 mg/kg; ED50 [23]: 4.6 mg/kg; minimal effective dose [24]: 1.6 mg/kg
CCCCCC/N=C(\Nc1nccs1)Nc1cc(C)nc2ccccc12	–	–	-23.8%	–	–	–	–	LD50 [25]: 8 mg/kg
Cc1cc(/N=C(\Nc2cc(C)nc3ccccc23)NC2CCCCC2)sn1	21%	9	83.2%	> 1000 mg/kg	1%	48%	> 1000 mg/kg	Inhibition [26]: 29%
CCCC/N=C(/Nc1nccs1)Nc1cc(C)nc2ccccc12	–	6	0.6%	800 mg/kg	–	89%	–	Inhibition [14]: 34%; Inhibition [27]: 29%
CCCCC/N=C(\Nc1nccs1)Nc1cc(C)nc2ccccc12	–	7	-37%	400 mg/kg	19%	62%	> 1000 mg/kg	Enhancement [28]: 4%; Inhibition [27]: 29%
Cc1cc(N/C(=N/C2CCCCC2)NC2NC=CS2)c2ccccc2n1 (centres undefined)	–	–	–	> 1000 mg/kg	–	33%	–	inhibition [29]: 12.6%
Cc1cc(N/C(=N/C2CCCCC2)Nc2nc(C)c(C)s2)c2ccccc2n1	–	8	87.9%	> 1000 mg/kg	7%	54%	> 1000 mg/kg	Enhancement [28]: 63%; Inhibition [12]: <10%
Cc1cc(N/C(=N/C(C)(C)C)Nc2nnc(C)s2)c2ccccc2n1	51%	9	33%	> 1000 mg/kg	45%	85%	> 1000 mg/kg	Inhibition [30]: 49%
CCOc1cc(N/C(=N/C(C)(C)C)Nc2nccs2)c2ccccc2n1	13%	6	88.9%	800 mg/kg	8%	39%	–	Inhibition [31]: <10%; LD50 [32]: 1000 mg/kg
Cc1cc(N/C(=N/C2CCCCCCC2)Nc2nccs2)c2ccccc2n1	–	9	55.1%	> 1000 mg/kg	21%	62%	> 1000 mg/kg	Enhancement [28]: 8%; Inhibition [11]: 29%
Cc1cc(/N=C(\Nc2nccs2)NC2CCCCC2)c2ccccc2n1 [TIMEGADINE]	63%	12	100%	> 1000 mg/kg	53%	68%	> 1000 mg/kg	ED50 [16]: 68.5 mg/kg; LD50 [33]: > 1000 mg/kg; minimal effective dose [18]: 10 mg/kg; ED50 [19]: 29.6 mg/kg; IC50 [34]: 2.5 µM; ED50 [20]: 26.5 mg/kg; minimal effective dose [21]: 10 mg/kg; minimal effective dose [22]: 3 mg/kg; ED50 [23]: 170 mg/kg; minimal effective dose [24]: 12.4 mg/kg; LD50 [35]: 1220 mg/kg; Inhibition [15]: >=50%
